This is an account of results in ChEMBL document CHEMBL1268907, “Synthesis and evaluation of benzoxazole derivatives as 5-lipoxygenase inhibitors” (Bioorg Med Chem, 2010).

The target of assay [1] is T1, Polyunsaturated fatty acid 5-lipoxygenase (Mus musculus, UniProt P48999).
T1 sequence (P48999 whole entry): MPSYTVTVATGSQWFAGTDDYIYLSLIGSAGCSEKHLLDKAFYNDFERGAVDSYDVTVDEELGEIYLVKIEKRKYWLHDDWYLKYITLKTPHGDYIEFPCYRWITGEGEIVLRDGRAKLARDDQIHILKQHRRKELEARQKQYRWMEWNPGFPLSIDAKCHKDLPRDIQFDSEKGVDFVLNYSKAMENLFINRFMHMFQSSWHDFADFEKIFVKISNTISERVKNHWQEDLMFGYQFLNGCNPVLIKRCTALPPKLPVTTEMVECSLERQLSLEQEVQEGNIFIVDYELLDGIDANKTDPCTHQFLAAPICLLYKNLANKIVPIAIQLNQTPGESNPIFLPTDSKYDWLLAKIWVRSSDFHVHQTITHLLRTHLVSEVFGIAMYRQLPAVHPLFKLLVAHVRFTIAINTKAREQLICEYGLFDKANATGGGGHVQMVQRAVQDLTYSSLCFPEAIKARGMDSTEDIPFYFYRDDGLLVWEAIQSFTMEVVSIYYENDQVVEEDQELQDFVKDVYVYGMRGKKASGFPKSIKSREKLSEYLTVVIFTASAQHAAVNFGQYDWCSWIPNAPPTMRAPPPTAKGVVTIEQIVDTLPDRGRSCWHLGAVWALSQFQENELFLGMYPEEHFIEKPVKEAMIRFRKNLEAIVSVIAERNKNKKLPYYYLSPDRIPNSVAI
The assay can be described thus: Inhibition of 5-lipoxygenase in BALB/c mouse BMMC assessed as LTC4 release after 20 mins by enzyme immunoassay. Put shortly:
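Bone marrow mast cells from male Balb/c mice, cultured up to 4 weeks in enriched RPMI + 10% FBS + IL-3 (2 ng/mL); >98% purity by toluidine blue staining. Cells at 1×10^6/mL pre-incubated with compound in DMSO (final <0.5%) for 30 min at 37 °C, then stimulated with SCF 100 ng/mL for 20 min. Supernatant LTC4 measured by EIA in triplicate; % reduction calculated.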

For assay [2], the system named is Mus musculus. The assay can be described thus: Antiasthamatic activity against ovalbumin-induced airway hyperresponsiveness mouse model assessed as reduction of increase in penh value at 30 mg/kg, po administered 24 hrs after last ovalbumin challenge measured after 24 hrs by plethysmography. In kind it is functional, organism-based. Also noted: dose 30 mg/kg. In a few lines: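 OVA/alum-sensitized mice (i.p., days 0 and 11) challenged with 1% OVA aerosol, given 30 mg/kg orally. 24 h after final aerosol, whole-body plethysmography was run: PBS aerosol, then methacholine 12.5, 25 and 50 mg/mL for 3 min each, with 5 min recording per step. Peak Penh at each dose expressed as % of basal PBS Penh.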

In assay [3] the test system is Mus musculus. In words: Antiasthamatic activity against ovalbumin-induced airway hyperresponsiveness mouse model assessed as reduction of bronchoalveolar lavage fluid IL-13 level at 30 mg/kg, po measured 48 hrs after ovalbumin challenge. Type of assay: functional, Lung. Put shortly: (§1)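 OVA sensitization i.p. (20 µg OVA with 2 mg aluminum hydroxide in PBS pH 7.4, days 0 and 11), then airway challenge with 1% OVA aerosol for 20 min on days 19, 20, 21 and 25. Compound given orally at 30 mg/kg. BALF collected 48 h after last challenge by three 0.5 mL ice-cold PBS lavages and centrifuged. IL-4, IL-5 and IL-13 measured by mouse ELISA (detection limit 250 pg/mL). n = 5–6 per group, mean ± SEM.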

Assay [4] deals with Mus musculus. In words: Antiasthamatic activity against ovalbumin-induced airway hyperresponsiveness mouse model assessed as reduction of mononuclear cells infiltration at 30 mg/kg, po measured 48 hrs after ovalbumin challenge. Also noted: dose 30 mg/kg. In kind it is functional, organism-based. Put shortly:
(§2)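 Mice sensitized i.p. with OVA/alum on days 0 and 11 and challenged with 1% OVA aerosol on days 19–21 and 25. Oral dosing at 30 mg/kg. Lungs taken 48 h after last challenge, fixed 24 h in 10% neutral-buffered formalin, paraffin-embedded, cut at 4 µm and H&E stained. Peribronchial/perivascular infiltration scored 0–3 blind by two independent investigators.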

The subject of assay [5] is Mus musculus. The assay can be described thus: Antiasthamatic activity against ovalbumin-induced airway hyperresponsiveness mouse model assessed as reduction of eosinophils infiltration at 30 mg/kg, po measured 48 hrs after ovalbumin challenge. In kind it is functional, organism-based. More on the design: dose 30 mg/kg. In a few lines:
as §2

The subject of assay [6] is Mus musculus. In words: Antiasthamatic activity against ovalbumin-induced airway hyperresponsiveness mouse model assessed as reduction of bronchoalveolar lavage fluid IL-4 level at 30 mg/kg, po measured 48 hrs after ovalbumin challenge. In kind it is functional, Lung. Put shortly: as §1
The subject of assay [7] is Mus musculus. In words: Antiasthamatic activity against ovalbumin-induced airway hyperresponsiveness mouse model assessed as reduction of plasma IgE level at 30 mg/kg, po measured 48 hrs after ovalbumin challenge (reference value: 41.82 +/- 10.57 ng/ml). Type of assay: functional.
The test system of assay [8] is Mus musculus. The assay can be described thus: Antiasthamatic activity against ovalbumin-induced airway hyperresponsiveness mouse model assessed as reduction of bronchoalveolar lavage fluid IL-5 level at 30 mg/kg, po measured 48 hrs after ovalbumin challenge. In kind it is functional, Lung. In a few lines:
as §1

Active and inactive are the calls of the source. No cut-off for these calls is given here.

On to `CSc1ccc(Nc2nc3cc(C)ccc3o2)cc1`, for which the IC50 (in general, the concentration that inhibits the measured activity by half) in assay [1] turned out to be 7.31 µM.

Turning to `CCc1ccc(Nc2nc3cc(C)ccc3o2)cc1`, the outcome in assay [2], in assay [4] and in assay [5] was Active. For the same compound, the Activity in assay [3] stood at 64.3 ng/mL; in assay [6], 198.34 ng/mL; in assay [7] it was 19.21 ng/mL; in assay [8], 116.92 ng/mL. The half-inhibitory concentration (IC50) in assay [1] was found to be 0.12 µM.

Regarding `COc1ccc2oc(Nc3ccc(C(C)C)cc3)nc2c1`, the IC50 in assay [1] worked out at 2.64 µM.

Turning to `CCc1ccccc1Nc1nc2cc(C)ccc2o1`, the IC50 in assay [1] came to 5.66 µM.

On to `Clc1ccc2oc(Nc3ccccc3)nc2c1`, for which the IC50 in assay [1] came out at 4.5 µM.

For the compound `COc1ccc2oc(Nc3ccccc3)nc2c1`, the IC50 in assay [1] was 7.88 µM.

In the case of `CCc1ccc(Nc2nc3cc(Cl)ccc3o2)cc1`, the outcome in assay [2], in assay [4] and in assay [5] was Active. Further, the Activity in assay [3] is 71.91 ng/mL; in assay [6], 163.49 ng/mL; in assay [7] it was 25.44 ng/mL; in assay [8], 110.91 ng/mL.

`COc1ccc2oc(Nc3ccc(SC)cc3)nc2c1`: the IC50 in assay [1] worked out at 2.77 µM.

Take `COc1ccc2oc(Nc3cccc(Br)c3)nc2c1`: in assay [1], the IC50 was 2.03 µM.

As for `Cc1ccc2oc(Nc3ccccc3)nc2c1`, the IC50 in assay [1] is 4.6 µM.

Turning to `COc1cccc(Nc2nc3cc(C)ccc3o2)c1`, the IC50 in assay [1] came out at 6.83 µM.
